Test results as given in ChEMBL document CHEMBL1121744, “Synthesis and antihypertensive activity of a series of 8-substituted 1-oxa-3,8-diazaspiro[4.5]decan-2-ones” (J Med Chem, 1981).
Where “and” joins values, the source holds several entries; their conditions need not be identical. Equal entries are not always repeated.

Assays:
Rattus norvegicus [1] = assay: Percentage fall in systolic blood pressure in spontaneously hypertensive rats after 2 hr following 50 mg/kg p.o.; assay type: functional, Artery; conditions: route oral
Outline: (§1)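 Male Okamoto-Aoki SHR, trained, in groups of four matched for mean systolic pressure; one group per run received water vehicle. Oral dosing in water (0.1 mL per 10 g) on two consecutive mornings. After the day-2 dose, rats were restrained at 30.0 ± 1.0 °C. Systolic pressure was read by tail cuff (inflated to 300 mmHg, first pulse) at 1–4 h. % fall is versus the untreated control group, by 1-tail t test (p ≤ 0.05).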

Rattus norvegicus [2] = assay: Antihypertensive activity as percentage fall in systolic blood pressure in spontaneously hypertensive rats after a period of 1 hr for a dose of 50 mg/kg; assay type: functional, Artery; outline: as §1
Rattus norvegicus [3] = assay: Percentage fall in systolic blood pressure in spontaneously hypertensive rats after 3 h following 50 mg/kg p.o.; assay type: functional, Artery; conditions: route oral; outline: as §1
Rattus norvegicus [4] = assay: Antihypertensive activity as percentage fall in systolic blood pressure in spontaneously hypertensive rats after a period of 2 hr for a dose of 50 mg/kg; assay type: functional, organism-based; parameters: dose 50 mg/kg; conditions: Artery; outline: as §1
Rattus norvegicus [5] = assay: Antihypertensive activity as percentage fall in systolic blood pressure in spontaneously hypertensive rats after a period of 3 h for a dose of 50 mg/kg; assay type: functional, organism-based; parameters: dose 50 mg/kg; conditions: Artery; outline: as §1
Rattus norvegicus [6] = assay: Antihypertensive activity as percentage fall in systolic blood pressure in spontaneously hypertensive rats after a period of 4 hr for a dose of 50 mg/kg; assay type: functional, organism-based; parameters: dose 50 mg/kg; conditions: Artery; outline: as §1
Rattus norvegicus [7] = assay: Antihypertensive activity as percentage fall in systolic blood pressure in spontaneously hypertensive rats after a period of 1 hr for a dose of 50 mg/kg po; assay type: functional, organism-based; parameters: dose 50 mg/kg; conditions: Artery; outline: as §1
[8] = (§2) Distribution coefficient between 1-Octanol and phosphate buffer at pH7.4; assay type: physicochemical; conditions: 1-octanol/phosphate buffer, pH 7.4
Outline: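 Octanol/buffer distribution measured at pH 7.4 in phosphate with sodium chloride. Either HPLC (0.004 M) or shake flask.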

Rattus norvegicus [9] = assay: The antihypertensive activity as percentage fall in systolic blood pressure in spontaneously hypertensive rats after a period of 3 hr for a dose of 50 mg/kg po
Rattus norvegicus [10] = assay: The antihypertensive activity as percentage fall in systolic blood pressure in spontaneously hypertensive rats after a period of 1 hr for a dose of 50 mg/kg po
Rattus norvegicus [11] = assay: The antihypertensive activity as percentage fall in systolic blood pressure in spontaneously hypertensive rats after a period of 4 hr for a dose of 50 mg/kg po
Rattus norvegicus [12] = assay: The antihypertensive activity as percentage fall in systolic blood pressure in spontaneously hypertensive rats after a period of 2 hr for a dose of 50 mg/kg po
[13] = as §2; assay type: physicochemical; conditions: 1-octanol/phosphate buffer, pH 7.4; remark: listed apart in the source

SMILES	Decrease in blood pressure (Rattus norvegicus [2]) [%]	Decrease in blood pressure (Rattus norvegicus [4])	Decrease in blood pressure (Rattus norvegicus [5])	Decrease in blood pressure (Rattus norvegicus [6])	Decrease in blood pressure (Rattus norvegicus [7])	logD [8]	further results
COc1ccccc1OC[C@@H](O)CN1CCC2(CC1)CN(C)C(=O)O2	25	–	–	–	–	–	Decrease in blood pressure (Rattus norvegicus [1]; 50 mg/kg): 16% and 13%; Decrease in blood pressure (Rattus norvegicus [3]): 10%
O=C1OC2(CCN(CC(O)C3COc4ccccc4O3)CC2)CN1c1ccccc1 (stereo not given)	16	Not significant	Not significant	Not significant	–	–	–
CCC1N(C)C(=O)OC12CCN(CCc1c[nH]c3ccccc13)CC2 (stereo not given)	–	Not significant	Not significant	Not significant	Not significant	2.14	–
COc1ccccc1OC[C@H](O)CN1CCC2(CC1)CN(C)C(=O)O2	10	–	Not significant	Not significant	–	–	Decrease in blood pressure (Rattus norvegicus [1]): 5%
COc1ccccc1OCC(O)CN1CCC2(CC1)CNC(=O)O2 (stereo not given)	–	Not significant	Not significant	Not significant	Not significant	0.69	–
CCCCN1CC2(CCN(CCc3c[nH]c4ccccc34)CC2)OC1=O	–	Not significant	Not significant	Not significant	Not significant	–	–
O=C1NC(c2ccccc2)C2(CCN(CC(O)C3COc4ccccc4O3)CC2)O1 (stereo not given)	–	Not significant	Not significant	Not significant	Not significant	2.41	–
CC(C)CC1NC(=O)OC12CCN(CCc1c[nH]c3ccccc13)CC2 (stereo not given)	27	–	–	Not significant	–	–	Decrease in blood pressure (Rattus norvegicus [3]): 22%
CCC1NC(=O)OC12CCN(CC(O)C1COc3ccccc3O1)CC2 (stereo not given)	–	–	–	–	–	–	Decrease in blood pressure (Rattus norvegicus [9]): 32%; Decrease in blood pressure (Rattus norvegicus [10]): 47%; Decrease in blood pressure (Rattus norvegicus [11]): 40%; Decrease in blood pressure (Rattus norvegicus [12]): 43%
CCCN1CC2(CCN(CC(O)COc3ccccc3OC)CC2)OC1=O (stereo not given)	–	Not significant	Not significant	Not significant	Not significant	–	–
O=C1NC(Cc2ccccc2)C2(CCN(CC(O)C3COc4ccccc4O3)CC2)O1 (stereo not given)	–	Not significant	Not significant	Not significant	Not significant	2.41	–
O=C1OC2(CCN(CCc3c[nH]c4ccccc34)CC2)CN1CCc1ccccc1	–	Not significant	Not significant	Not significant	Not significant	2.95	–
CCCC1NC(=O)OC12CCN(CCc1c[nH]c3ccccc13)CC2 (stereo not given)	36	–	–	Not significant	–	2.31	Decrease in blood pressure (Rattus norvegicus [1]): 12%; Decrease in blood pressure (Rattus norvegicus [3]): 16%
O=C1OC2(CCN(CC(O)C3COc4ccccc4O3)CC2)CN1CCc1ccccc1 (stereo not given)	14	Not significant	Not significant	Not significant	–	2.79	–
CCCN1CC2(CCN(CCc3c[nH]c4ccccc34)CC2)OC1=O	14	Not significant	Not significant	Not significant	–	2.36	–
CC(C)C1NC(=O)OC12CCN(CCc1c[nH]c3ccccc13)CC2 (stereo not given)	26	–	Not significant	Not significant	–	–	Decrease in blood pressure (Rattus norvegicus [1]): 17%

SMILES	Decrease in blood pressure (Rattus norvegicus [2]) [%]	Decrease in blood pressure (Rattus norvegicus [4])	Decrease in blood pressure (Rattus norvegicus [5])	Decrease in blood pressure (Rattus norvegicus [6])	Decrease in blood pressure (Rattus norvegicus [7])	logD [8]	further results
O=C1OC2(CCN(CC(O)C3COc4ccccc4O3)CC2)CN1Cc1ccccc1 (stereo not given)	–	Not significant	Not significant	Not significant	Not significant	–	–
COc1ccccc1OCC(O)CN1CCC2(CC1)CN(Cc1ccccc1)C(=O)O2 (stereo not given)	–	Not significant	Not significant	Not significant	Not significant	–	logD [13]: 2.19
CCC1CN(CCc2c[nH]c3ccccc23)CCC12CNC(=O)O2 (stereo not given)	16	–	Not significant	Not significant	–	2.01	Decrease in blood pressure (Rattus norvegicus [1]): 19%
CCC1NC(=O)OC12CC[N+](C)(CCc1c[nH]c3ccccc13)CC2.[I-] (stereo not given)	20	Not significant	Not significant	Not significant	–	–	–
O=C1NC(c2ccccc2)C2(CCN(CCc3c[nH]c4ccccc34)CC2)O1 (stereo not given)	–	Not significant	Not significant	Not significant	Not significant	2.61	–
CCN1CC2(CCN(CC(O)COc3ccccc3OC)CC2)OC1=O (stereo not given)	11	Not significant	Not significant	Not significant	–	–	–
CCCCC1NC(=O)OC12CCN(CCc1c[nH]c3ccccc13)CC2 (stereo not given)	24	–	–	Not significant	–	–	Decrease in blood pressure (Rattus norvegicus [1]): 14%; Decrease in blood pressure (Rattus norvegicus [3]): 15%
CCCCN1CC2(CCN(CC(O)COc3ccccc3OC)CC2)OC1=O (stereo not given)	–	Not significant	Not significant	Not significant	Not significant	–	–
COCCN1CC2(CCN(CCc3c[nH]c4ccccc34)CC2)OC1=O	21	Not significant	Not significant	Not significant	–	–	–
COc1ccccc1OCC(O)CN1CCC2(CC1)CN(C(C)C)C(=O)O2 (stereo not given)	–	Not significant	Not significant	Not significant	Not significant	–	–
CC1NC(=O)OC12CCN(CCc1c[nH]c3ccccc13)CC2 (stereo not given)	18	Not significant	Not significant	Not significant	–	1.43	–
COc1ccccc1OCC(O)CN1CCC2(CC1)CN(CCc1ccccc1)C(=O)O2 (stereo not given)	–	Not significant	Not significant	Not significant	Not significant	–	–
CCCC1CN(CCc2c[nH]c3ccccc23)CCC12CNC(=O)O2 (stereo not given)	21	Not significant	Not significant	Not significant	–	2.42	–
CCCCN1CC2(CCN(CC(O)C3COc4ccccc4O3)CC2)OC1=O (stereo not given)	–	Not significant	Not significant	Not significant	Not significant	–	–
O=C1OC2(CCN(CCc3c[nH]c4ccccc34)CC2)CN1Cc1ccccc1	–	Not significant	Not significant	Not significant	Not significant	2.91	–
CCCN1CC2(CCN(CC(O)C3COc4ccccc4O3)CC2)OC1=O (stereo not given)	–	Not significant	Not significant	Not significant	Not significant	–	–
